# Tb MetRS inh: Trypanosoma brucei MetRS inhibition; purified T. brucei MetRS, ATP depletion, Kinase-Glo luminescence; inhibition, % at 11.9 µM; 0.4% of 360,000 active; AID 624268;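 active = inhibition above a per-plate cutoff of the control wells' mean inhibition plus 3 SD, cut at about 5.5% in these data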;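 note: 0% = DMSO wells median and 100% = median of wells with control inhibitor compound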
#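 Test system – parasite MetRS enzyme · Reagent – substrates ATP, L-methionine and bulk Escherichia coli tRNA · Doses – 11.9 µM compound single dose, 0.9% DMSO · Times – 15 min enzyme-compound preincubation, 2 h reaction, 10 min detection, 25 °C · Signal – Kinase-Glo luminescence, ATP depletion format · Controls – DMSO-only wells as low control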
# AHR activator: activates the human aryl hydrocarbon receptor; P35869; AHR-responsive luciferase reporter cells, luminescence; activation, % at 5 µM; 2.5% of 320,000 active; in the data active = activation above about 47%;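 note: 0% = vehicle wells and 100% = reference agonist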
# H9c2 TAG inh: reduces triacylglycerol accumulation in H9c2 cells. Nile Red lipid (TAG) fluorescence; cells loaded with 200 µM oleic acid. 0.66% of 230,000 active. inhibition, % at 12.5 µM;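 active = pattern-corrected inhibition of lipid staining of at least 50% with the nuclear-stain viability signal not falling by more than 50%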;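 note: 0% = DMSO wells and 100% = triacsin C control wells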
# Efflux pump inh: inhibitors of Candida antifungal efflux pumps expressed in yeast | S. cerevisiae Candida pump triplex, Nile Red efflux | inhibition, % at 10 µM | 0.44% of 330,000 active;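 active = plate passing quality check with inhibition over a set limit, or well fluorescence over plate mean plus 4 SD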;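 note: Nile Red retained in pooled yeast measured as flow cytometry median fluorescence; 0% = buffer negative control and 100% = Enniatin B positive control; higher means more Nile Red kept so more efflux inhibition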
# SMARCA2 activ: SMARCA2 function activation, primary screen; MG213 cells, MMTV-luciferase reporter, dexamethasone, overnight; activation, % at 9.1 µM; 1% of 370,000 active; AID 652017; in the data active = activation above about 7.8%;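 note: 0% = vehicle wells and 100% = reference activator wells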
# AHR act confirm: confirmation of human aryl hydrocarbon receptor activators | shares compounds with AHR activator | human cells, AHR-responsive luciferase reporter, luminescence | activation, % at 9 µM | 87% of 2,300 active; in the data active = activation above about 49%;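 note: HepG2 hepatoma cells carrying a DRE-driven firefly luciferase reporter; 0% = vehicle wells and 100% = reference agonist wells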
# PXR counter: activates human PXR in AHR activator counter-screen. shares compounds with AHR activator. cell-based PXR reporter, luciferase luminescence. activation, % at 11.6 µM. 88% of 2,300 active. AID 434939; in the data active = activation above about 11%;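 note: human hepatoma DPX-2 cells expressing full-length human PXR; 0% = DMSO and 100% = reference agonist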
# Target sequence (O75469 whole entry, looked up): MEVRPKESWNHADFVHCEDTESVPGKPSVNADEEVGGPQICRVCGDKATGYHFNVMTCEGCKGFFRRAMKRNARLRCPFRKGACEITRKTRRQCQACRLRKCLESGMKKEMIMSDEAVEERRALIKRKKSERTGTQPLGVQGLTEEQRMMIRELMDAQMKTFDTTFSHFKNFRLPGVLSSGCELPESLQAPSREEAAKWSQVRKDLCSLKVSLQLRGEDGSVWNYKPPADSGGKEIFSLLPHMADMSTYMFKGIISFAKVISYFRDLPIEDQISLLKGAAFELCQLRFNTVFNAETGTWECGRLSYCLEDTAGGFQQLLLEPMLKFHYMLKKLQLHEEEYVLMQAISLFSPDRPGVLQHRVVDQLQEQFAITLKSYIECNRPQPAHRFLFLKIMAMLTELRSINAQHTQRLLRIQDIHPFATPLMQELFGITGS
# * marks the source's active call; other numbers are inactive results; . = not tested or not shown. Shown are actives, neighbours in structure and some others; about 4.1% of the full set was active somewhere.
SMILES,Tb MetRS inh,AHR activator,H9c2 TAG inh,Efflux pump inh,SMARCA2 activ,AHR act confirm,PXR counter
Cc1ccc(S(=O)(=O)Nc2cccc(-c3ccc(N4CCCCCC4)nn3)c2)cc1C,-1,5,.,0,3,.,.
c1cncc(CNc2ncnc3ccc(-c4cccnc4)cc23)c1,0,24,-3,0,0,.,.
CCN1/C(=C/c2cccc[n+]2C)Sc2ccc(OC)cc21,0,0,.,0,-8,.,.
Cc1ccc(-c2cn(-c3ccccc3)c(=S)[nH]2)cc1C,2,81*,.,0,1,12,38*
COc1cc(/C=C(\C#N)C(=O)NCCc2ccccc2)cc(OC)c1O,-1,3,-7,0,-1,.,.
COc1ccc(C)cc1NC(=O)C(OC(=O)CNC(=O)c1ccc(Br)cc1)c1ccccc1 (stereo unspecified),0,81*,5,0,-5,85*,51*
C[C@H]1[C@H](c2ccccc2)Oc2cccc(NCCc3ccccc3)c2S(=O)(=O)N1Cc1cccc(Cl)c1,.,.,.,.,-1,.,.
CNc1sc(C(=O)c2cccs2)c(N)c1-c1nc2ccccc2s1,-1,89*,.,0,4,119*,82*
CC(C)C[C@H](NC(=O)c1nccs1)C(=O)N1CCC[C@H]1C(=O)NCc1ccccc1,.,.,.,.,0,.,.
COCCCN1C(=O)c2ccc(C(=O)Nc3ccccc3Cl)cc2C1=O,0,1,.,0,2,.,.
O=S(=O)(c1ccc2c(c1)OCCO2)N1CCC(c2nc3ccccc3[nH]2)CC1,-1,1,.,0,3,.,.
Nc1nonc1C(=O)N/N=C/c1cc(Br)ccc1O,.,37,.,0,-5,.,.
CNC(=S)Nc1cccc(-c2cnc3ccccc3n2)c1,0,118*,.,0,3,100*,19*
Cc1nc(-c2ccccc2)nc2n[nH]c(N)c12,0,112*,-4,0,3,138*,9
[O-]/[N+](=C\c1ccccc1)c1ccc(Br)cc1,0,88*,.,0,3,114*,14*
Cc1ccc(S(=O)(=O)N(C)[C@H]2C[C@H]3c4cc(N5CCOCC5)ccc4CCN3C[C@H]2[C@H](C)O)cc1,.,.,.,.,7,.,.
O=C(/C=C/c1c[nH]c2ccccc12)c1ccccc1,1,93*,.,0,5,105*,28*
CCCC#Cc1ccc2c(c1)COc1c3ccccc3nn1-2,0,109*,8,.,5,63*,-2
Cc1cc(C)c2nc(C(F)(F)F)c(C#N)c(N)c2c1,-1,12,-23,0,-2,.,.
C/C(=N/NC(=O)CNc1ccc(C)cc1)c1ccc(Br)s1,-1,83*,.,0,-2,61*,15*
COc1ccc(C)cc1Nc1nc(-c2c[nH]c3ccccc23)cs1,0,89*,12,0,0,64*,17*
CCCc1nc(NCc2ccncc2)c2nnn(Cc3ccccc3F)c2n1,-1,81*,13,0,1,61*,116*
CC12CCC(=O)N1C(C(=O)Nc1nc3ccc(S(C)(=O)=O)cc3s1)CS2 (stereo unspecified),0,2,.,0,0,.,.
Cc1cc(C)c2c(c1)SC1=NC(c3ccccc3)(C(F)(F)F)NC(=O)N12 (stereo unspecified),0,91*,-13,0,2,66*,21*
Cc1ccc(-n2c(SCC(=O)c3ccccc3Br)nnc2-c2ccncc2)cc1,.,.,.,.,2,.,.
SMILES,Tb MetRS inh,AHR activator,H9c2 TAG inh,Efflux pump inh,SMARCA2 activ,AHR act confirm,PXR counter
CCn1nnnc1NC(=O)c1cc(OC)c(OC)c(OC)c1,0,128*,14,0,-2,101*,11*
O=C(NNCc1ccccc1)c1ccccc1,0,.,18,.,1,.,.
COC(=O)Nc1nnc(-c2ccccc2OC)s1,-1,107*,-4,0,7,140*,17*
Nc1ccc(N=Nc2ccccc2)c2cccnc12,-1,94*,.,0,4,84*,12*
COC(=O)C[C@H]1CC[C@H]2[C@H](COc3ccc(NC(=O)Cc4cccs4)cc3C(=O)N2C)O1,.,.,.,.,-1,.,.
COc1ccc(CN2C(=O)COc3ccccc3C2c2nnnn2C2CCCCC2)cc1 (stereo unspecified),.,.,.,.,-1,.,.
O=C(NCC1CCN(C(=O)C(=O)c2cccs2)CC1)c1ccc2c(c1)OCO2,.,.,.,.,-1,.,.
COc1cc([N+](=O)[O-])cc(/C=N/NC(=O)CSc2nnc(-c3ccccc3)n2C)c1O,.,1,.,0,.,.,.
COc1c(C(=O)Nc2nnc(C3CC3)s2)csc1Cl,0,113*,21,0,5,157*,79*
Cc1c(/C=N/NC(N)=O)c2ccccn2c1C(=O)c1ccc(F)cc1,0,90*,.,0,1,26,77*
COc1ccccc1CNC(=O)CSc1ccc(C(=O)Nc2ccccc2OC)cc1[N+](=O)[O-],0,90*,.,0,7,85*,105*
COc1ccc(NC(=O)C2CCCN(S(=O)(=O)c3ccc(-n4cnnn4)cc3)C2)cc1 (stereo unspecified),-1,5,.,0,2,.,.
CCCc1cc2c(OC)ccc(O)c2c(=O)n1C,.,.,.,.,-4,.,.
COc1ccc(C(=O)NN)cc1COc1ccc(Br)cc1,2,102*,.,0,-5,90*,17*
COC(=O)C[C@H]1CC[C@@H]2[C@H](COc3ccc(NC(=O)c4ccccc4OC)cc3C(=O)N2C)O1,.,.,.,.,-1,.,.
CCOCC(=O)Nc1c(C(=O)Nc2ccc3c(c2)OCO3)oc2ccccc12,1,102*,.,0,0,106*,51*
O=C(c1cc(-c2ccc(Cl)cc2)nc2ccccc12)N1CCN(c2ncccn2)CC1,.,.,.,.,0,.,.
CCCCc1cc2c(c(NC(C)=O)n1)c(=O)oc1ccccc12,.,94*,.,0,.,99*,.
COc1ccc2cc(C(N)=O)c(=Nc3ccccc3)oc2c1,-1,24,.,0,6,.,.
O=C(Nc1nc2ccccc2s1)c1ccc(Cl)s1,0,82*,-10,0,6,50*,12*
Cc1ccc(NCCC(=O)c2cccs2)cc1Cl,0,86*,-9,0,4,69*,12*
CCC(C)C(=O)Nc1nc(C)c(-c2csc(Nc3ccccc3OC)n2)s1 (stereo unspecified),0,110*,14,0,-1,85*,51*
COC(=O)C1=C(C)N(Cc2cccc(C(F)(F)F)c2)C(=NCc2cc(OC)c(OC)c(OC)c2)NC1c1ccc(F)cc1 (stereo unspecified),.,.,.,.,-1,.,.
N[C@H](C(=O)N1CCC[C@@H]1C(=O)N1CCC2CCN(S(=O)(=O)c3ccccc3)CC21)c1ccccc1 (stereo partly specified),.,.,.,.,-3,.,.
CCCC(=O)OC[C@H]1CN(C2CCCC2)S(=O)(=O)c2c(Oc3ccccc3)cccc2O1,.,.,.,.,3,.,.
O=C(NCc1ccccc1)c1ccc(Cn2cc(C(F)(F)F)ccc2=O)cc1,0,-3,-3,0,-2,.,.

# Bioassay records (PubChem BioAssay)
